Screens (PubChem BioAssay)
TRPC4 act = activators of mouse TRPC4 channel, primary screen, Fluo4 calcium, HEK293 TRPC4beta/mu-opioid cells; Short transient receptor potential channel 4 (Mus musculus), Q9QUQ5; Fluo4 calcium fluorescence; hits give high values; B-score at 10 µM; 310,000 compounds, 0.49% hits; AID 2237, 2010;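 active means B-score above 5 SD of library B-scores, and initial fluorescence ratio not above library mean plus 5 SD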;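 further: positive B-score marks a calcium rise read as TRPC4 activation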
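Test system: HEK293 cells stably co-expressing mouse TRPC4beta and mu-opioid receptor | Schedule: Fluo4 dye loading 45 min at room temperature, 110 s recording | Measured by: Kinetic Fluo4 calcium fluorescence, 5 s baseline at 1 Hz | Evaluation: B score of integrated ratio | Controls: Buffer (low) and maximal DAMGO (high)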
TRPC6 inh = mouse TRPC6 channel inhibitors, primary screen, cell-based, HEK293, membrane potential dye; 310,000 compounds, 1.1% hits; ACh-evoked depolarization; hits give low values; AID 2553, 2010; B-score at 10 µM; Short transient receptor potential channel 6 (Mus musculus), Q61143;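 active means B-score under library mean minus 3 SD, initial fluorescence not abnormally high, positive integrated signal ratio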;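 further: B-score derived from integrated fluorescence ratio over the kinetic read; more negative B-score means stronger inhibition of depolarization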
Target sequence (Q61143 whole entry, looked up): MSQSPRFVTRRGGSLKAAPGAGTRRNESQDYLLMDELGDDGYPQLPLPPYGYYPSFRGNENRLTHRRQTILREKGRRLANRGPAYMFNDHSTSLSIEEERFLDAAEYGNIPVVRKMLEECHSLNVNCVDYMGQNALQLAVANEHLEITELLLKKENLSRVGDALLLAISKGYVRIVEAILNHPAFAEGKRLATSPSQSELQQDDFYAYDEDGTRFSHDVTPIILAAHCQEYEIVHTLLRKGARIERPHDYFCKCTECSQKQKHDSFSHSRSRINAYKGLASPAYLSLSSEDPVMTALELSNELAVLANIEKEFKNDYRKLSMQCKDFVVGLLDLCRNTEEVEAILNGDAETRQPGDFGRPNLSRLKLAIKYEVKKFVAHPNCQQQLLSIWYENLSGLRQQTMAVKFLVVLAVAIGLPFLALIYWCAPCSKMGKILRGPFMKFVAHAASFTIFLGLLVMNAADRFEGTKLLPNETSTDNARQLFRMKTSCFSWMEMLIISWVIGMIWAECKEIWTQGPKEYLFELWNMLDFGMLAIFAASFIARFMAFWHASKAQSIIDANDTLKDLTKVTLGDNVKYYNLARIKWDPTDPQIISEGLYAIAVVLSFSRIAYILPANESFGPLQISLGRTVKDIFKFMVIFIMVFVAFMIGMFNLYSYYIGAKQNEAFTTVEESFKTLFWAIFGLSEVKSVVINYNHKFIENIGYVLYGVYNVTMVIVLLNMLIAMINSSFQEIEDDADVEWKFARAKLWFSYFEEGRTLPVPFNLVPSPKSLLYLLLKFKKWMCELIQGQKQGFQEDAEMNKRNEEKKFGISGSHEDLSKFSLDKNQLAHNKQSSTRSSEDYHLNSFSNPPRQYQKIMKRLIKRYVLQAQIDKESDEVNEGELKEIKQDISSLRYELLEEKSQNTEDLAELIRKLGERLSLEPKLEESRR
TRPC4 PAM = positive allosteric modulators of TRPC4, primary screen, cell-based, mouse TRPC4beta, HEK293 mu-opioid, Fluo-4 calcium. Short transient receptor potential channel 4 (Mus musculus), Q9QUQ5. DAMGO EC20, Fluo-4 Ca2+ flux; hits give high values. B-score at 10 µM. 310,000 compounds, 0.42% hits. AID 2227, 2009;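 active means B-score of calcium response area above 5 SD of library B-scores, with initial fluorescence ratio within 5 SD of library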;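 further: B-score of integrated fluorescence ratio over time as area under calcium response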
TRPC6 activator = mouse TRPC6 channel activators, primary screen, cell-based, HEK293, membrane potential dye | AID 2550, 2010 | B-score at 10 µM | 310,000 compounds, 0.13% hits | HEK293-TRPC6 membrane potential dye fluorescence; hits give high values;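 active means B-score of the integrated fluorescence ratio above library mean plus 3 SD, and starting fluorescence ratio within library mean plus 5 SD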;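 further: higher score means more depolarization so channel activation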
TRPC4 inh = inhibitors of mouse TRPC4 channel, primary screen, Fluo4 calcium, HEK293 TRPC4beta/mu-opioid cells. Short transient receptor potential channel 4 (Mus musculus), Q9QUQ5. DAMGO-evoked Fluo4 calcium flux; hits give low values. B-score at 10 µM. 300,000 compounds, 0.39% hits;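 active means B-score over 3 SD under the library average, no early fluorescence shift, positive overall ratio signal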
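System: stable TRPC4beta/mu-opioid receptor HEK293 cells; Dosing: single-point compound dosing; Measured by: Fluo4 Ca2+ flux fluorescence; Read-out basis: per-well B score of integrated baseline-normalized Fluo4 ratio.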
TRPC4 spec 2 = second selectivity test of TRPC6 inhibitors: effect on mouse TRPC4; shares compounds with TRPC6 inh; HEK293 TRPC4/MOR, membrane potential dye fluorescence; channel activated by saturating DAMGO dose; inhibition, % at 10 µM; 920 compounds, 42% hits; AID 2776;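 active means compounds whose fluorescence signal differed from control wells by over 3 SD, either direction, in both duplicate plates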
TRPC4 spec = mouse TRPC4 modulation by TRPC6 hits, confirmation, selectivity assay for TRPC6 inhibitor project, cell-based, HEK293 TRPC4/mu-opioid, membrane potential dye. shares compounds with TRPC6 inh. membrane potential fluorescence. activity change, negative = inhibition, % at 10 µM. 920 compounds, 61% hits;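 active means rise or fall in signal beyond 3 SD of buffer-only wells in both replicate plates, either sign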;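 further: integrated kinetic ratio of fluorescence range over baseline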
HEK293 MPD ctr 2-1 = nonspecific membrane potential effects, parental HEK293, confirmation, counter-screen for TRPC6 inhibitor project, cell-based, second counter screen | shares compounds with TRPC6 inh | parental HEK293 membrane potential dye fluorescence; maximal acetylcholine challenge after compound addition | signal change vs control, % at 10 µM | 920 compounds, 31% hits | AID 2779, 2010;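 active means membrane potential signal moving either way by over 3 SD of the maximum-effect control, in both duplicate plates, meaning non-specific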
HEK293 MPD ctr-1 = membrane potential modulation in parental HEK293, confirmation, counter-screen for TRPC6 inhibitor project, cell-based; shares compounds with TRPC6 inh; parental HEK293 membrane potential dye fluorescence; membrane potential signal change, % at 10 µM; 920 compounds, 60% hits;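 active means membrane potential signal shifting up or down by more than 3 SD of buffer-only wells, on both duplicate plates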
HEK293 MPD ctr-2 = parental HEK293 membrane potential modulation, confirmation, counter-screen for TRPC6 modulator project, cell-based. shares compounds with TRPC6 inh. membrane potential dye fluorescence. membrane potential signal change, % at 10 µM. 2,400 compounds, 51% hits. AID 488924, 2010;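 active means membrane potential signal moves up or down beyond 5 SD from buffer-only wells, on both duplicate plates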
HEK293 MPD ctr 2-2 = parental HEK293 nonspecific activity of TRPC6 modulators, second screen; shares compounds with TRPC6 inh; inhibition, % at 10 µM; membrane potential dye fluorescence; after compound, maximal acetylcholine stimulation; 2,400 compounds, 14% hits;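 active means membrane potential signal drops by more than 5 SD from the mean control signal, in both duplicate plates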;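 further: plate controls were acetylcholine ECmax control wells for no effect and buffer only wells for full effect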
TRPC4 ctr mod = TRPC4 modulation by TRPC6 hit compounds, confirmation, selectivity assay for TRPC6 modulator project, cell-based, HEK293 TRPC4/mu-opioid, membrane potential dye, mouse. 2,400 compounds, 69% hits. percent change from control (negative = decrease, positive = increase), % at 10 µM. membrane potential fluorescence. shares compounds with TRPC6 inh;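 active means membrane potential signal moved up or down beyond 5 SD of buffer control wells, in both duplicate plates, actives on both sides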;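 further: plate controls were assay buffer wells for no effect and DAMGO maximal-effect wells for full effect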
TRPC4/MOR inh 2 = mouse TRPC4 off-target activity of TRPC6 modulators, second screen. shares compounds with TRPC6 inh. HEK293 TRPC4/mu-opioid, membrane potential dye fluorescence; stimulated with maximal-effect DAMGO. inhibition, % at 10 µM. 2,400 compounds, 55% hits;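 active means drop in membrane potential signal beyond 5 SD of the control wells in both duplicate plates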;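 further: TRPC4 counter screen for TRPC6 hits run under conditions tuned for TRPC6 not TRPC4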
TRPC6 inh conf = mouse TRPC6 channel inhibitors, confirmation, HEK293 cells, membrane potential dye, duplicate. shares compounds with TRPC6 inh. ACh-evoked depolarization. inhibition, % at 10 µM. 3,300 compounds, 43% hits. AID 488960, 2010;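 active means fluorescence ratio falls more than 5 SD below the full-stimulation control mean, in both duplicate runs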;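 further: integrated fluorescence ratio of peak minus minimum over baseline after agonist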
TRPC6 act confirm = mouse TRPC6 channel activators, confirmation, HEK293 cells, membrane potential dye, duplicate. activation, % at 10 µM. HEK293-TRPC6 membrane potential dye fluorescence, FDSS. 2,800 compounds, 11% hits. shares compounds with TRPC6 inh;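 active means ratio signal rise beyond 5 SD above unstimulated control wells' mean, seen in both duplicate runs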;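 further: plate controls were buffer EC0 wells for no effect and acetylcholine ECmax response for full effect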
* = called active by the depositor; i = inactive; / = not tested or not shown; + = active, no number. Rows were chosen to be rich in hits. Some 2.3% of all compounds tested hit in one or more screens of this group.

SMILES | TRPC4 act | TRPC6 inh | TRPC4 PAM | TRPC6 activator | TRPC4 inh | HEK293 MPD ctr-2 | HEK293 MPD ctr 2-2 | TRPC4 ctr mod | TRPC4/MOR inh 2 | TRPC6 inh conf | TRPC6 act confirm | others
Cc1ccc(C)c(NC(=O)c2ccccc2NC(=O)C2CCCO2)c1 (stereo not given) | i | i | i | i | i | / | / | / | / | / | /
CN(C)CCCN(C(=O)c1ccc2ccccc2c1)c1nc2cc3c(cc2s1)OCO3 | i | i | i | i | i | / | / | / | / | / | /
N=c1ccn(Cc2ccc(Cl)cc2)cc1 | i | i | i | i | i | / | / | / | / | / | /
Cc1cc(=O)[nH]c(SCC(=O)NC2CCCc3ccccc32)n1 (stereo not given) | i | i | i | i | i | / | / | / | / | / | /
COc1cc2c(cc1OC)-c1c(OC)c(OC)cc3ccnc(c13)C2=O | i | -7.9* | i | i | i | / | / | / | / | 54%* | i | TRPC4 spec 2=63%*;TRPC4 spec=-26%*;HEK293 MPD ctr 2-1=-58%*;HEK293 MPD ctr-1=-426%*
CC1(C)N([O-])C2=C(CCCC2)[N+]1=O | i | i | i | i | i | / | / | / | / | / | /
CCOc1ccc(CN(C)CC(=O)NNC(=O)c2ccc(Cl)cc2)cc1OC | i | i | 17* | i | i | / | / | / | / | / | /
Cc1cc(C)c2nc(N3CCN(C(=O)c4cccs4)CC3)sc2c1 | i | -6.5* | i | i | i | i | i | i | i | i | i
O=C(NNC(=S)NC(=O)c1cccc([N+](=O)[O-])c1)c1ccc(O)cc1 | i | i | i | i | i | / | / | / | / | / | /
COCCNc1nc2nonc2nc1N1CCC(N(C)C)C1 (stereo not given) | i | -5.4* | i | i | i | i | i | i | i | i | i
COCCNC(=O)C(c1cccs1)N(Cc1cccs1)C(=O)Cn1nnc2ccccc21 (stereo not given) | i | i | i | i | i | / | / | / | / | / | /
COc1c(Cl)cc(Cl)cc1CNc1ccc(S(N)(=O)=O)cc1 | i | i | i | i | i | / | / | / | / | / | /
Cc1onc(-c2c(F)cccc2Cl)c1C(=O)NCCc1ccncc1 | i | i | i | i | i | / | / | / | / | / | /
COc1ccccc1N1CCN(C(=O)c2cc(-c3ccc(C)cc3)on2)CC1 | i | i | i | i | i | / | / | / | / | / | /
N=c1c2c3c(sc2ncn1Cc1ccccc1)CCCC3 | i | -6.5* | i | i | i | i | i | -12%* | 39%* | i | i
CCOc1cc(/C=C(/NC(C)=O)C(=O)O)cc(Cl)c1OCc1ccc(Br)cc1 | i | i | i | i | i | / | / | / | / | / | /
COc1ccc(N2C(=O)CSC23C(=O)Nc2ccccc23)cc1 (stereo not given) | i | i | i | i | i | / | / | / | / | / | /
O=C(Nc1ccc2nccnc2c1)c1cnccn1 | i | -5.8* | i | i | i | -272%* | i | -48%* | 42%* | 49%* | i
COc1ccc2c(c1)c(/C=N/Nc1nc3ccccc3[nH]1)c(C)n2C | i | -8.2* | i | i | i | -122%* | i | -36%* | 75%* | 38%* | i
CC(C)(C)C(=O)Cn1c(=N)n(Cc2ccccc2Cl)c2ccccc21 | i | -5.5* | i | i | i | 164%* | i | 22%* | 77%* | 48%* | /
COc1ccccc1N1CCc2c(C)nc3c(OC)cccc3c21 | i | -6.5* | i | i | -6* | -114%* | i | -19%* | 58%* | 46%* | i
CSc1ccc(CN(C)C(=O)c2cc(=O)[nH]c3ccccc23)cc1 | i | i | i | i | i | / | / | / | / | / | /
CCOC(=O)c1sc2nc(C)nc(NCCc3ccccn3)c2c1C | i | i | i | i | i | / | / | / | / | / | /
CNC(=S)NNC(=O)c1cccn(Cc2ccc(Cl)cc2Cl)c1=O | i | i | i | i | i | / | / | / | / | / | /
Cc1c(F)cccc1NS(=O)(=O)c1ccc2c(c1)c(C)cc(=O)n2C | i | -6.8* | i | i | i | / | / | / | / | i | i | TRPC4 spec 2=i;TRPC4 spec=i;HEK293 MPD ctr 2-1=i;HEK293 MPD ctr-1=i
